This passage reports selectivity ratio, IC50 and CC50 results from ChEMBL document CHEMBL4680199, “Synthesis and in vitro evaluation of new 5-substituted 6-nitroimidazooxazoles as antikinetoplastid agents” (Eur J Med Chem, 2020).

The nature of data set [1]: Selectivity index, ratio of CC50 for CHO cells to IC50 for antileishmanial activity against Leishmania donovani MHOM/IN/00/DEVI promastigotes. The note with it: hamster, read-out: Ratio CC50/IC50. In kind it is toxicity. The essentials:
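SI = CHO CC50 / promastigote IC50. Promastigotes: log-phase, Schneider's + 20% FCS, 10⁶/mL, DMSO <0.5% final, 72 h at 27 °C, MTT 4 h, A570, ≥3 experiments. CHO: complete RPMI + 10% FCS, 24 h attachment, 24 h exposure at 37 °C, MTT 0.5 mg/mL 2 h, A570/630, three experiments. Both values from non-linear regression of dose-response curves.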

In the next data set the test system is Trypanosoma cruzi. The data set is described as follows: Antitrypanosomal activity against Trypanosoma cruzi CL amastigotes overexpressing tdTomato red fluorescent protein infected in gamma-irradiated African green monkey Vero cells assessed as reduction in parasite growth measured 3 days post-infection by fluorescence assay. The following applies: light or radiation study, 72 h. It is filed as functional, organism-based.

The nature of data set [2]: Cytotoxicity against CHO cells assessed as reduction in cell viability after 24 hrs by MTT assay. In kind it is cell-based, Cricetulus griseus. The note with it: chinese hamster. In outline:
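Cells in complete RPMI (10% FCS, L-glutamine, penicillin/streptomycin) were allowed to adhere for 24 h at 37 °C in 5% CO₂. Compounds in DMSO (final <0.5% v/v) were then added in duplicate for 24 h. MTT (0.5 mg/mL in FCS-free medium) was applied for 2 h, formazan was dissolved in DMSO, and A570 was read with 630 nm reference. Viability is % of untreated cells; CC50 by non-linear regression; mean of three experiments.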

The next data set relates to Leishmania donovani. The data set is described as follows: Antileishmanial activity against Leishmania donovani MHOM/IN/00/DEVI promastigotes measured after 72 hrs by MTT assay. In kind it is functional, organism-based. The essentials:
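Log-phase promastigotes were grown in Schneider's medium with 20% FCS, 2 mM L-glutamine and penicillin/streptomycin, and seeded at 10⁶ parasites/mL. Compounds in DMSO (final <0.5% v/v) were tested in duplicate for 72 h at 27 °C. MTT was added for 4 h, the reaction was stopped with 50% isopropanol/10% SDS, and A570 was read. IC50 relative to control was fitted by non-linear regression; mean of ≥3 independent experiments.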
(Tetrazolium dyes change colour on reduction, which living cells bring about.)

Data set [3] is described as follows: Selectivity index, ratio of CC50 for CHO cells to IC50 for antitrypanosomal activity against Trypanosoma cruzi CL amastigotes overexpressing tdTomato red fluorescent protein infected in gamma-irradiated African green monkey Vero cells. The following applies: Chinese hamster, read-out: Ratio CC50/IC50. It is filed as toxicity. In outline: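 SI = CHO CC50 / T. cruzi IC50. CHO cells: complete RPMI + 10% FCS, 24 h attachment, then 24 h compound exposure at 37 °C, 5% CO₂, DMSO <0.5% final, in duplicate. MTT 0.5 mg/mL for 2 h, read at A570/630, three experiments. Parasites were tdTomato-labelled trypomastigotes. Both values from non-linear regression of dose-response curves.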

A value given as a limit tells only on which side of the number the result lay.

For orientation: IC50 means the concentration that inhibits the measured activity by half. The CC50 is the concentration at which the toxic effect on the cells reaches its halfway point. On to `CC1Cn2cc([N+](=O)[O-])nc2O1` (centres undefined), for which the selectivity ratio in data set [1] is above 5000. In addition, the IC50 in the data set with Trypanosoma cruzi was above 10 µM; with Leishmania donovani, 0.1 µM. Moreover, in data set [2], the CC50 at 24 h is above 500 µM.

As for `CC1Cn2c(nc([N+](=O)[O-])c2C#Cc2ccc(CO)cc2)O1` (centres undefined), the results for the selectivity ratio in data set [1] and in data set [3] were 2.1 and 5.4, respectively. For the same compound, the IC50 is 1.61 µM with Trypanosoma cruzi and 4.11 µM in the data set with Leishmania donovani. Besides, the CC50 at 24 h in data set [2] was 8.77 µM.

On to `Cc1ccc(-c2c([N+](=O)[O-])nc3n2CC(C)O3)s1` (centres undefined), for which the IC50 in the data set on Trypanosoma cruzi and with Leishmania donovani was above 10 µM each time. For the same compound, in data set [2], the CC50 at 24 h is above 125 µM.

On to `CC1Cn2c(nc([N+](=O)[O-])c2-c2ccc(C=O)cc2)O1` (centres undefined), for which the IC50 in the data set with Trypanosoma cruzi and with Leishmania donovani was above 10 µM throughout. In addition, the CC50 at 24 h in data set [2] was 255 µM.

`CC1Cn2c(nc([N+](=O)[O-])c2Br)O1` (centres undefined): the selectivity ratio in data set [1] worked out at 1.4. Further, the values for the IC50 with Trypanosoma cruzi and with Leishmania donovani were above 10 µM and 6.71 µM, respectively. Further, the CC50 at 24 h in data set [2] is 9.19 µM.

As to `CC1Cn2c(nc([N+](=O)[O-])c2-c2ccc(Cl)cc2)O1` (centres undefined), the IC50 with Trypanosoma cruzi and in the data set on Leishmania donovani was above 10 µM in each case. In addition, in data set [2], the CC50 at 24 h is above 250 µM.

`COc1cc(-c2c([N+](=O)[O-])nc3n2CC(C)O3)cc(OC)c1OC` (centres undefined): the IC50 with Trypanosoma cruzi and in the data set on Leishmania donovani was above 10 µM in each case. Moreover, in data set [2], the CC50 at 24 h was above 125 µM.

With `CC1Cn2c(nc([N+](=O)[O-])c2C#Cc2cccc(N)c2)O1` (centres undefined), the results for the selectivity ratio in data set [1] and in data set [3] were 5.2 and 5, respectively. Besides, the values for the IC50 in the data set on Trypanosoma cruzi and with Leishmania donovani were 3.63 µM and 3.49 µM, respectively. Moreover, in data set [2], the CC50 at 24 h came to 18.1 µM.

For `CC1Cn2c(nc([N+](=O)[O-])c2C#Cc2ccccc2)O1` (centres undefined), the selectivity ratio in data set [1] came out at 1.7; in data set [3], 2.4. Moreover, the IC50 was 1.46 µM in the data set on Trypanosoma cruzi and 2.08 µM in the data set with Leishmania donovani. In addition, the CC50 at 24 h in data set [2] amounted to 3.54 µM.

As for `COc1cccc(C#Cc2c([N+](=O)[O-])nc3n2CC(C)O3)c1` (centres undefined), the selectivity ratio worked out at 8.1 in data set [1] and 14 in data set [3]. Also, the IC50 came out at 0.92 µM in the data set on Trypanosoma cruzi and 1.58 µM in the data set with Leishmania donovani. Further, in data set [2], the CC50 at 24 h is 12.9 µM.

Regarding `CC1Cn2c(nc([N+](=O)[O-])c2C#Cc2ccc(C(C)(C)C)cc2)O1` (centres undefined), the results for the selectivity ratio in data set [1] and in data set [3] were 10.8 and 2.3, respectively. The values for the IC50 with Trypanosoma cruzi and in the data set on Leishmania donovani were 2.86 µM and 0.61 µM, respectively. In data set [2], the CC50 at 24 h came to 6.62 µM.

Consider `Cc1ccc(C#Cc2c([N+](=O)[O-])nc3n2CC(C)O3)cc1` (centres undefined), for which the selectivity ratio in data set [1] came to 3.3; in data set [3] it was 2.5. For the same compound, the IC50 with Trypanosoma cruzi was found to be 2.18 µM; in the data set on Leishmania donovani, 1.66 µM. Further, the half-maximal cytotoxic concentration (CC50) at 24 h in data set [2] worked out at 5.47 µM.

Consider `CC1Cn2c(nc([N+](=O)[O-])c2-c2ccc(OC(F)(F)F)cc2)O1` (centres undefined), for which the IC50 with Trypanosoma cruzi and with Leishmania donovani was above 10 µM each time. Also, in data set [2], the CC50 at 24 h is above 125 µM.

With `CC1Cn2c(nc([N+](=O)[O-])c2-c2cccc(C(F)(F)F)c2)O1` (centres undefined), the IC50 with Trypanosoma cruzi and in the data set with Leishmania donovani was above 10 µM throughout. Besides, in data set [2], the CC50 at 24 h is above 250 µM.

`CC1Cn2c(nc([N+](=O)[O-])c2C#CC2CC2)O1` (centres undefined): the figures for the selectivity ratio in data set [1] and in data set [3] were 1.4 and 1.6, respectively. For the same compound, the IC50 came out at 4.1 µM with Trypanosoma cruzi and 4.59 µM in the data set with Leishmania donovani. Further, in data set [2], the CC50 at 24 h is 6.45 µM.

Turning to `Cc1ccc(-c2c([N+](=O)[O-])nc3n2CC(C)O3)cc1` (centres undefined), the IC50 with Trypanosoma cruzi and in the data set on Leishmania donovani was above 10 µM throughout. The CC50 at 24 h in data set [2] was above 250 µM.

On to `CC1Cn2c(nc([N+](=O)[O-])c2-c2cccc(C#N)c2)O1` (centres undefined), for which the IC50 in the data set on Trypanosoma cruzi and in the data set on Leishmania donovani was above 10 µM each time. Further, the CC50 at 24 h in data set [2] is above 500 µM.

`CC1Cn2c(nc([N+](=O)[O-])c2-c2ccc(CO)cc2)O1` (centres undefined): the IC50 with Trypanosoma cruzi and in the data set with Leishmania donovani was above 10 µM throughout. For the same compound, in data set [2], the CC50 at 24 h was above 500 µM.

Take `CC1Cn2c(nc([N+](=O)[O-])c2-c2ccccc2)O1` (centres undefined): the IC50 in the data set with Trypanosoma cruzi and in the data set on Leishmania donovani was above 10 µM in each case. For the same compound, in data set [2], the CC50 at 24 h was above 500 µM.

Consider `CCCOc1ccc(-c2c([N+](=O)[O-])nc3n2CC(C)O3)cc1` (centres undefined), for which the IC50 with Trypanosoma cruzi and with Leishmania donovani was above 10 µM throughout. For the same compound, the CC50 at 24 h in data set [2] is above 125 µM.

Take `C[C@@H]1[C@H](O)[C@@H](C)/C=C/C=C/C=C/C=C/C=C/C=C/C=C/[C@H](O[C@@H]2O[C@H](C)[C@@H](O)[C@H](N)[C@@H]2O)C[C@@H]2O[C@](O)(C[C@@H](O)C[C@@H](O)[C@H](O)CC[C@@H](O)C[C@@H](O)CC(=O)O[C@H]1C)C[C@H](O)[C@H]2C(=O)O` [AMPHOTERICIN B]: in the data set with Leishmania donovani, the IC50 worked out at 0.18 µM.

As to `O=C(Cn1ccnc1[N+](=O)[O-])NCc1ccccc1` [BENZNIDAZOLE], the IC50 in the data set on Trypanosoma cruzi turned out to be 2.31 µM.

In the case of `COc1cccc2c1C(=O)c1c(O)c3c(c(O)c1C2=O)C[C@@](O)(C(=O)CO)C[C@@H]3O[C@H]1C[C@H](N)[C@H](O)[C@H](C)O1` [DOXORUBICIN], the cytotoxic concentration (CC50) at 24 h in data set [2] amounted to 4.65 µM.
